From ChEMBL document CHEMBL1772965, “Analogues and derivatives of oncrasin-1, a novel inhibitor of the C-terminal domain of RNA polymerase II and their antitumor activities” (J Med Chem, 2011)

How the values were obtained:
[1] = Cytotoxicity against mutant K-ras-transformed human T29Kt1 cells assessed as cell viability after 3 days by sulforhodamine B assay; type: functional, cell-based; settings: T29Kt1, 72 h
In short: (§1)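 Monolayer cultures were grown in RPMI-1640 or DMEM with 10% heat-inactivated fetal calf serum and penicillin/streptomycin, at 37°C and 5% CO2. Cells were exposed for 3 days to compound from 10−4.5 M (31.6 μM) down to 10−8 M (10 nM), with 1% DMSO as the control. Viability was read by sulforhodamine B. IC50 was the dose halving surviving cells versus control, run in quadruplicate and repeated at least three times.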

[2] = Cytotoxicity against human T29 cells assessed as cell viability after 3 days by sulforhodamine B assay; type: cell-based; settings: T29, 72 h; in short: as §1
[3] = tested on: NCI-H460; experiment: Cytotoxicity against human H460 cells assessed as cell viability after 3 days by sulforhodamine B assay; type: functional, cell-based; settings: NCI-H460, 72 h; in short: as §1
[4] = Stability of compound at pH 7.4; type: physicochemical; settings: buffer
[5] = Stability of compound at pH 2; type: physicochemical; settings: buffer

Compound: O=Cc1cn(Cc2cccc(Cl)c2)c2ccc(F)cc12
- IC50 [1]: 1.5 µM
- IC50 [2]: > 31.6 µM
- IC50 [3]: 0.37 µM
- Stability [4]: Stable
- Stability [5]: Stable

Compound: OCCc1cn(Cc2ccc(Cl)cc2)c2ccccc12
- IC50 [1]: > 31.6 µM
- IC50 [2]: > 31.6 µM
- IC50 [3]: > 31.6 µM

Compound: COCc1cn(Cc2ccc(Cl)cc2)c2ccccc12
- IC50 [1]: 7.94 µM
- IC50 [2]: > 31.6 µM
- IC50 [3]: 1.99 µM

Compound: N#Cc1cn(Cc2cccc(Cl)c2)c2ccccc12
- IC50 [1]: > 31.6 µM
- IC50 [2]: > 31.6 µM
- IC50 [3]: > 31.6 µM

Compound: O=Cc1cn(Cc2ccc(C(F)(F)F)cc2)c2ccccc12
- IC50 [1]: > 31.6 µM
- IC50 [2]: > 31.6 µM
- IC50 [3]: 1.58 µM
- Stability [4]: Stable
- Stability [5]: Stable

Compound: O=Cc1cn(Cc2ccc(Cl)cc2)c2ccc(Cl)cc12
- IC50 [1]: 10 µM
- IC50 [2]: > 31.6 µM
- IC50 [3]: 0.4 µM
- Stability [4]: Stable
- Stability [5]: Stable

Compound: Clc1cccc(Cn2cc(Cc3cn(Cc4cccc(Cl)c4)c4ccccc34)c3ccccc32)c1
- IC50 [1]: > 31.6 µM
- IC50 [2]: > 31.6 µM
- IC50 [3]: > 31.6 µM

Compound: O=Cc1cn(Cc2ccc([N+](=O)[O-])cc2)c2ccccc12
- IC50 [1]: 10 µM
- IC50 [2]: > 31.6 µM
- IC50 [3]: 0.5 µM
- Stability [4]: Stable
- Stability [5]: Stable

Compound: O=Cc1cn(CCCOc2ccc(Cl)cc2)c2ccccc12
- IC50 [1]: 4.89 µM
- IC50 [2]: > 31.6 µM
- IC50 [3]: 0.045 µM
- Stability [4]: Stable
- Stability [5]: Stable

Compound: O=Cc1cn(Cc2cccc(Br)c2)c2ccccc12
- IC50 [1]: 1.58 µM
- IC50 [2]: > 31.6 µM
- IC50 [3]: 0.039 µM
- Stability [4]: Stable
- Stability [5]: Stable

Compound: CC(=O)c1cn(Cc2ccccc2Cl)c2ccccc12
- IC50 [1]: > 31.6 µM
- IC50 [2]: > 31.6 µM
- IC50 [3]: > 31.6 µM

Compound: c1ccc(Cn2ccc3ccccc32)cc1
- IC50 [1]: > 31.6 µM
- IC50 [2]: > 31.6 µM
- IC50 [3]: > 31.6 µM

Compound: O=Cc1cn(Cc2ccc(Cl)cc2)c2cc(F)ccc12
- IC50 [1]: 9.19 µM
- IC50 [2]: > 31.6 µM
- IC50 [3]: 0.12 µM
- Stability [4]: Stable
- Stability [5]: Stable

Compound: COC(=O)CNCc1cn(Cc2ccc(Cl)cc2)c2ccccc12
- IC50 [1]: 5.01 µM
- IC50 [2]: 31.6 µM
- IC50 [3]: 0.1 µM

Compound: CC(O)c1cn(Cc2ccc(Cl)cc2)c2ccccc12 (stereo not drawn)
- IC50 [1]: 19.9 µM
- IC50 [2]: > 31.5 µM
- IC50 [3]: 25.1 µM

Compound: CC(=O)c1cn(Cc2cccc(Cl)c2)c2ccccc12
- IC50 [1]: > 31.6 µM
- IC50 [2]: > 31.6 µM
- IC50 [3]: > 31.6 µM

Compound: CC(=O)c1cn(Cc2ccccc2)c2ccccc12
- IC50 [1]: > 31.6 µM
- IC50 [2]: > 31.6 µM
- IC50 [3]: 10 µM

Compound: OCc1cc2cc(F)ccc2n1Cc1ccc(Cl)cc1
- IC50 [1]: 15.1 µM
- IC50 [2]: 17.4 µM
- IC50 [3]: 11.5 µM

Compound: OCCCc1cn(Cc2ccccc2)c2ccccc12
- IC50 [1]: > 31.6 µM
- IC50 [2]: > 31.6 µM
- IC50 [3]: > 31.6 µM

Compound: CC(=O)OCc1cn(Cc2ccc(Cl)cc2)c2ccccc12
- IC50 [1]: 0.063 µM
- IC50 [2]: > 31.6 µM
- IC50 [3]: 0.039 µM

Compound: Cc1cn(Cc2ccc(Cl)cc2)c2ccccc12
- IC50 [1]: > 31.6 µM
- IC50 [2]: > 31.6 µM
- IC50 [3]: > 31.6 µM

Compound: O=C(O)c1cn(Cc2ccccc2)c2ccccc12
- IC50 [1]: > 31.6 µM
- IC50 [2]: > 31.6 µM
- IC50 [3]: > 31.6 µM

Compound: CC(=O)c1cn(Cc2ccc(Cl)cc2)c2ccccc12
- IC50 [1]: > 31.6 µM
- IC50 [2]: > 31.6 µM
- IC50 [3]: > 31.6 µM

Compound: Brc1cccc(Cn2cc(Cc3cn(Cc4cccc(Br)c4)c4ccccc34)c3ccccc32)c1
- IC50 [1]: > 31.6 µM
- IC50 [2]: > 31.6 µM
- IC50 [3]: > 31.6 µM

Compound: COC(=O)c1cn(Cc2ccc(Br)cc2)c2ccccc12
- IC50 [1]: 6.3 µM
- IC50 [2]: 5 µM
- IC50 [3]: 5 µM

Compound: O=C(NC1CCCCC1)OCc1cn(Cc2ccc(Cl)cc2)c2ccccc12
- IC50 [1]: 0.2 µM
- IC50 [2]: > 31.6 µM
- IC50 [3]: 0.02 µM

Compound: O=C(O)c1cn(Cc2ccc(Cl)cc2)c2ccccc12
- IC50 [1]: > 31.6 µM
- IC50 [2]: > 31.6 µM
- IC50 [3]: > 31.6 µM

Compound: COC(=O)c1cn(Cc2ccc(Cl)cc2)c2ccccc12
- IC50 [1]: 25.1 µM
- IC50 [2]: 17.7 µM
- IC50 [3]: 31.6 µM
